Where two headings read alike, the source gives them in different places.
What was measured:
[1] = type: in vivo; conditions: rat, plasma, iv, 20 nmol/kg
Summary of the method: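 Sprague–Dawley rats (200–300 g) were dosed at 20 nmol/kg i.v. or s.c. Blood (200 µL) was drawn at 2, 6, 10, 24, 30 and 48 h, processed to plasma, extracted and analysed by UPLC-MS. Quantification used a calibration curve from spiked plasma, and parameters came from non-compartmental analysis. Groups were n = 4 for s.c., and n = 3 or 1 for i.v.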

[2] = after i.v. administration; cited from earlier work
[3] = in rats; cited from earlier work
[4] = PET imaging of 89Zr tracer, 17 MBq/kg; type: in vivo, rat
Summary of the method: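 Sprague–Dawley rats (200–300 g) received the 89Zr tracer (formulated at 5 MBq/nmol) i.v. or s.c. at 17 MBq/kg (3 nmol/kg). They were PET-imaged under 2–3% isoflurane/O2 at 4, 8, 24, 72 and 168 h, with a 350–650 keV window. Scans ran 15 min (4, 8 h), 20 min (24 h), 30 min (72 h) and 60 min (168 h), followed by a 323 s Co-57 transmission scan for attenuation correction. Images were decay-corrected to injection and reported as %ID/g.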

**Q.** For CC[C@H](C)[C@H](NC(=O)[C@H](Cc1ccccc1)NC(=O)[C@H](CCC(=O)O)NC(=O)[C@H](CCCNC(=N)N)NC(=O)[C@H](C)NC(=O)[C@H](C)NC(=O)[C@H](CCC(N)=O)NC(=O)[C@H](CCC(=O)O)NC(=O)[C@H](CCC(=O)O)NC(=O)[C@H](CC(C)C)NC(=O)[C@H](Cc1ccc(O)cc1)NC(=O)[C@H](CO)NC(=O)[C@H](CO)NC(=O)[C@@H](NC(=O)[C@H](CC(=O)O)NC(=O)[C@H](CO)NC(=O)[C@@H](NC(=O)[C@H](Cc1ccccc1)NC(=O)[C@@H](NC(=O)CNC(=O)[C@H](CCC(=O)O)NC(=O)[C@H](C)NC(=O)CCc1c[nH]cn1)[C@@H](C)O)[C@@H](C)O)C(C)C)C(=O)N[C@@H](C)C(=O)N[C@@H](Cc1c[nH]c2ccccc12)C(=O)N[C@@H](CC(C)C)C(=O)N[C@H](C(=O)N[C@@H](CCCNC(=N)N)C(=O)NCC(=O)N[C@@H](CCCNC(=N)N)C(=O)N[C@@H](CCCCNC(=O)COCCOCCNC(=O)COCCOCCNC(=O)CC[C@H](NC(=O)CCCCCCCCCCCCCCCCC(=O)O)C(=O)O)C(=O)NCC(=O)NCC(=O)N[C@@H](CO)C(=O)N[C@@H](CCCCNc1c(NCCCCCN(O)C(=O)CCC(=O)NCCCCCN(O)C(=O)CCC(=O)NCCCCCN(O)C(C)=O)c(=O)c1=O)C(=O)O)C(C)C [compound 2], which half-life [1] is on record?
**A.** Its half-life is 8.4 h.

**Q.** With semaglutide as the molecule, how does the half-life [2] read?
**A.** Its half-life is 7 to 12 h.

**Q.** And the plasma metabolite exposures [3]?
**A.** The plasma metabolite exposures was 1–7%.

**Q.** With CC[C@H](C)[C@H](NC(=O)[C@H](Cc1ccccc1)NC(=O)[C@H](CCC(=O)O)NC(=O)[C@H](CCCNC(=N)N)NC(=O)[C@H](C)NC(=O)[C@H](C)NC(=O)[C@H](CCC(N)=O)NC(=O)[C@H](CCC(=O)O)NC(=O)[C@H](CCC(=O)O)NC(=O)[C@H](CC(C)C)NC(=O)[C@H](Cc1ccc(O)cc1)NC(=O)[C@H](CO)NC(=O)[C@H](CO)NC(=O)[C@@H](NC(=O)[C@H](CC(=O)O)NC(=O)[C@H](CO)NC(=O)[C@@H](NC(=O)[C@H](Cc1ccccc1)NC(=O)[C@@H](NC(=O)CNC(=O)[C@H](CCC(=O)O)NC(=O)[C@H](C)NC(=O)CCc1c[nH]cn1)[C@@H](C)O)[C@@H](C)O)C(C)C)C(=O)N[C@@H](C)C(=O)N[C@@H](Cc1c[nH]c2ccccc12)C(=O)N[C@@H](CC(C)C)C(=O)N[C@H](C(=O)N[C@@H](CCCNC(=N)N)C(=O)NCC(=O)N[C@@H](CCCNC(=N)N)C(=O)N[C@@H](CCCCNC(=O)COCCOCCNC(=O)COCCOCCNC(=O)CC[C@H](NC(=O)CCCCCCCCCCCCCCCCC(=O)O)C(=O)O)C(=O)NCC(=O)NCC(=O)N[C@@H](CO)C(=O)N[C@@H](CCCCNc1c(NCCCCCN(O)C(=O)CCC(=O)NCCCCCN(O)C(=O)CCC(=O)NCCCCCN(O)C(C)=O)c(=O)c1=O)C(=O)O)C(C)C [[89Zr]2, metal not drawn] as the molecule, how does the “initial dose trapped in the subcutis” value ([4]; PET, s.c., after 168 h) read?
**A.** The value was 10%.

**Q.** What about the tissue uptake at 168 h ([4]; rat, kidney, iv, 3 nmol/kg, total radioactivity) of the same molecule?
**A.** The tissue uptake at 168 h was ~7 %ID/g.
